Reference: ChEMBL document CHEMBL4118021, “Studies of TAK1-centered polypharmacology with novel covalent TAK1 inhibitors” (Bioorg Med Chem, 2017)
Each block holds one compound with its values, some of them ahead of it. The source made the active and inactive calls. The rule behind the calls is not given here.

Experiments:
[1] = target: T1, Dual specificity mitogen-activated protein kinase kinase 4 (Homo sapiens) (UniProt P45985); test: Inhibition of human MEK4 (84 to 399 residues) expressed in mammalian expression system assessed as enzyme activity at 1 uM by KINOMEScan assay relative to control; parameters: scale not given: the % may be the effect or the level left
T1 sequence (whole entry): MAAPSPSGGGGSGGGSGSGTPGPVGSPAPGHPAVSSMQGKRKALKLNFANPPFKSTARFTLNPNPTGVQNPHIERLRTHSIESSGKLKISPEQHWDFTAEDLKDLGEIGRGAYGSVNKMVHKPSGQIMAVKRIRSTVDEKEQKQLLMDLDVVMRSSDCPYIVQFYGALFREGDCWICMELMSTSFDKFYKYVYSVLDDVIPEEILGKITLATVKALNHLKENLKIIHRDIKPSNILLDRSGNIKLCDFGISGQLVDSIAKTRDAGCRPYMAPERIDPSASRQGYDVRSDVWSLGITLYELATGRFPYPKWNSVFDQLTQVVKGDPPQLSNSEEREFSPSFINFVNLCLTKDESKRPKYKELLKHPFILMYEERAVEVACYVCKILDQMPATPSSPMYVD
Method in brief: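 In vitro ATP-site competition binding assay across a panel of 456 kinases, with compound tested at 1 and 10 μM.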

[2] = target: Ribosomal protein S6 kinase alpha-1 (Homo sapiens) (UniProt Q15418); test: Binding affinity to RPS6KA1 in human NCI-H358 cells at 1 uM by mass spectrometry based pull down assay; assay type: cell-based
[3] = target: Cancer-related nucleoside-triphosphatase (Homo sapiens) (UniProt Q9BSD7); test: Binding affinity to NTPCR in human NCI-H358 cells at 1 uM by mass spectrometry based pull down assay; assay type: cell-based
[4] = target: Aminoacyl tRNA synthase complex-interacting multifunctional protein 1 (Homo sapiens) (UniProt Q12904); test: Binding affinity to AIMP1 in human NCI-H358 cells at 1 uM by mass spectrometry based pull down assay; assay type: cell-based
Method in brief: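 NCI-H23 or NCI-H358 cells were grown and lysed. Lysates were incubated overnight at 4 °C with 1 μM biotinylated covalent probe or DMSO, then pulled down on streptavidin beads. Proteins were run on polyacrylamide gels and stained with Coomassie. Bands were excised, digested and identified by mass spectrometry.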

[5] = target: Adenylyltransferase and sulfurtransferase MOCS3 (Homo sapiens) (UniProt O95396); test: Binding affinity to MOCS3 in human NCI-H358 cells at 1 uM by mass spectrometry based pull down assay; assay type: cell-based
[6] = target: Acidic leucine-rich nuclear phosphoprotein 32 family member B (Homo sapiens) (UniProt Q92688); test: Binding affinity to ANP32B in human NCI-H23 cells at 1 uM by mass spectrometry based pull down assay; assay type: cell-based
[7] = target: Dihydropyrimidinase-related protein 2 (Homo sapiens) (UniProt Q16555); test: Binding affinity to DPYSL2 in human NCI-H23 cells at 1 uM by mass spectrometry based pull down assay; assay type: cell-based
[8] = target: V-type proton ATPase subunit B, brain isoform (Homo sapiens) (UniProt P21281); test: Binding affinity to ATP6V1B2 in human NCI-H23 cells at 1 uM by mass spectrometry based pull down assay; assay type: cell-based
[9] = target: Signal recognition particle receptor subunit beta (Homo sapiens) (UniProt Q9Y5M8); test: Binding affinity to SRPRB in human NCI-H358 cells at 1 uM by mass spectrometry based pull down assay; assay type: cell-based
[10] = target: Eukaryotic translation initiation factor 6 (Homo sapiens) (UniProt P56537); test: Binding affinity to EIF6 in human NCI-H358 cells at 1 uM by mass spectrometry based pull down assay; assay type: cell-based
[11] = tested on: NCI-H23; test: Binding affinity to PSMA3 in human NCI-H23 cells at 1 uM by mass spectrometry based pull down assay; assay type: cell-based
[12] = target: Glycogen phosphorylase, brain form (Homo sapiens) (UniProt P11216); test: Binding affinity to PYGB in human NCI-H358 cells at 1 uM by mass spectrometry based pull down assay; assay type: cell-based
[13] = target: T2, 80S Ribosome (Homo sapiens) (UniProt P08865+P42677+P62753+P15880+P23396+P61247+P62701+P22090+P46782+P62081+P62241+P46781+P46783+P62280+P25398+P62277+P62263+P62841+P62244+P62249+P08708+P62269+P39019+P60866+P63220+P62266+P62847+P62851+P62854+P62979+P62857+P62273+P62861+P39023+P36578+P46777+Q02878+P18124+P62424+P62917+P32969+P27635+P62906+P62913+P30050+P26373+P40429+P50914+P61313+P18621+Q07020+Q02543+P84098+P46778+P35268+P62829+P62750+P83731+P61254+P61353+P46776+P46779+P47914+P62888+P62899+P62910+P49207+P42766+P18077+Q9Y3U8+P83881+P61927+P61513+P63173+P62891+P62945+P05388+P05386); test: Binding affinity to RPL5 in human NCI-H358 cells at 1 uM by mass spectrometry based pull down assay; assay type: cell-based
[14] = target: Signal recognition particle subunit SRP54 (Homo sapiens) (UniProt P61011); test: Binding affinity to SRP54 in human NCI-H358 cells at 1 uM by mass spectrometry based pull down assay; assay type: cell-based
[15] = target: T1, Dual specificity mitogen-activated protein kinase kinase 4 (Homo sapiens); test: Binding affinity to MAP2K4 in human NCI-H23 cells at 1 uM by mass spectrometry based pull down assay; assay type: cell-based
[16] = target: Tropomyosin alpha-1 chain (Homo sapiens) (UniProt P09493); test: Binding affinity to TPM1 in human NCI-H358 cells at 1 uM by mass spectrometry based pull down assay; assay type: cell-based
[17] = target: RuvB-like 1 (Homo sapiens) (UniProt Q9Y265); test: Binding affinity to RUVBL1 in human NCI-H23 cells at 1 uM by mass spectrometry based pull down assay; assay type: cell-based
[18] = target: 6-phosphogluconate dehydrogenase, decarboxylating (Homo sapiens) (UniProt P52209); test: Binding affinity to PGD in human NCI-H358 cells at 1 uM by mass spectrometry based pull down assay
[19] = target: Proteasome activator complex subunit 2 (Homo sapiens) (UniProt Q9UL46); test: Binding affinity to PSME2 in human NCI-H23 cells at 1 uM by mass spectrometry based pull down assay; assay type: cell-based
[20] = target: Calcyclin-binding protein (Homo sapiens) (UniProt Q9HB71); test: Binding affinity to CACYBP in human NCI-H23 cells at 1 uM by mass spectrometry based pull down assay; assay type: cell-based
[21] = target: Transmembrane emp24 domain-containing protein 10 (Homo sapiens) (UniProt P49755); test: Binding affinity to TMED10 in human NCI-H358 cells at 1 uM by mass spectrometry based pull down assay; assay type: cell-based
[22] = target: T2, 80S Ribosome (Homo sapiens); test: Binding affinity to RPL35A in human NCI-H23 cells at 1 uM by mass spectrometry based pull down assay; assay type: cell-based
[23] = target: Inhibitor of nuclear factor kappa-B kinase subunit epsilon (Homo sapiens) (UniProt Q14164); test: Inhibition of IKKe in human SKCO1 cells at 1 uM after 4 hrs using biotin labeled DIKPGNIMR probe by mass-spectrometric analysis relative to control; assay type: cell-based

Chain of Aminoacyl tRNA synthase complex-interacting multifunctional protein 1 (Homo sapiens) (Q12904 whole entry, one chain of several): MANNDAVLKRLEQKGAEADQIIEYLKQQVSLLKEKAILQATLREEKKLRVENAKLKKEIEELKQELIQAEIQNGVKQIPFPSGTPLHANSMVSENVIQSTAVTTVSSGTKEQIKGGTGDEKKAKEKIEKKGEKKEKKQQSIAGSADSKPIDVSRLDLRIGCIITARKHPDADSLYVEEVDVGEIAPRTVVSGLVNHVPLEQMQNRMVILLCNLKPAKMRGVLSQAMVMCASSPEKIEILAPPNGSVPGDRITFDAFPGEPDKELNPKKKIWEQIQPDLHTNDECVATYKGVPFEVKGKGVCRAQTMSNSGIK
Chain of Signal recognition particle receptor subunit beta (Homo sapiens) (Q9Y5M8 whole entry): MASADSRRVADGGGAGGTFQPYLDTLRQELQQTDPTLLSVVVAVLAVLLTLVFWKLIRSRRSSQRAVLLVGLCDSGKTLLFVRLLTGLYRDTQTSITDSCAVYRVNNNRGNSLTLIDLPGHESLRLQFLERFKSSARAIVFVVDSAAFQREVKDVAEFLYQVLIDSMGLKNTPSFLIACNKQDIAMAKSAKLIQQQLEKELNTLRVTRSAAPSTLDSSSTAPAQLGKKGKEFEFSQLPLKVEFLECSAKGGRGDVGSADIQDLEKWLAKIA
Chain of Adenylyltransferase and sulfurtransferase MOCS3 (Homo sapiens) (O95396 whole entry): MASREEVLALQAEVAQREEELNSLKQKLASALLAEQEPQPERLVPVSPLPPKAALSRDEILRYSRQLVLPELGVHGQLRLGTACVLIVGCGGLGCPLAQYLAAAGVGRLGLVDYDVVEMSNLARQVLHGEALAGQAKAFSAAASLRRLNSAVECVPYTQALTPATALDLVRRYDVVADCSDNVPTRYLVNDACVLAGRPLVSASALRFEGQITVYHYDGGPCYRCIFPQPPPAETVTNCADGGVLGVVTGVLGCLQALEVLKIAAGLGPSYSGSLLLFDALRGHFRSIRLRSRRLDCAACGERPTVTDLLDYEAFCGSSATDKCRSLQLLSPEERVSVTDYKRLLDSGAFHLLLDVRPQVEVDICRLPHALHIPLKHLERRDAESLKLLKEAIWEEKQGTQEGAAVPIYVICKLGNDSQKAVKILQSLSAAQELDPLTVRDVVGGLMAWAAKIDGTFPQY
Chain of RuvB-like 1 (Homo sapiens) (Q9Y265 whole entry): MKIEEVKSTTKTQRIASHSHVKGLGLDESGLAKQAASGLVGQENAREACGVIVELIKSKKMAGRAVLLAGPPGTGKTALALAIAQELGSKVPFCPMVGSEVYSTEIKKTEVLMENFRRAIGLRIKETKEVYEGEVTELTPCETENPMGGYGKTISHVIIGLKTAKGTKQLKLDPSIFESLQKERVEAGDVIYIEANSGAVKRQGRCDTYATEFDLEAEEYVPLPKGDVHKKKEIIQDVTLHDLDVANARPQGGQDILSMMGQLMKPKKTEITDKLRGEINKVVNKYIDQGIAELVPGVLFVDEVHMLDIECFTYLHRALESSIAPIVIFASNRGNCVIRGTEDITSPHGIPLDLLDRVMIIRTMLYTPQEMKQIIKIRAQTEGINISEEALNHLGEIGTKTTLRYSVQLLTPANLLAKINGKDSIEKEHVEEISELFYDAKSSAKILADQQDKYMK
Chain of Proteasome activator complex subunit 2 (Homo sapiens) (Q9UL46 whole entry, one chain of several): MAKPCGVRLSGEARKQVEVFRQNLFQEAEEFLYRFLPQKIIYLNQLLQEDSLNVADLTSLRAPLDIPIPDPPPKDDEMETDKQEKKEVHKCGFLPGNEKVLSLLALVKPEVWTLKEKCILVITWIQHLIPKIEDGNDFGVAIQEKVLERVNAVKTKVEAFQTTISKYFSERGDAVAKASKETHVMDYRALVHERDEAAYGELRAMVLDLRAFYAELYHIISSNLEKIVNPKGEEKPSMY
Chain of Calcyclin-binding protein (Homo sapiens) (Q9HB71 whole entry, the tested form may be a part): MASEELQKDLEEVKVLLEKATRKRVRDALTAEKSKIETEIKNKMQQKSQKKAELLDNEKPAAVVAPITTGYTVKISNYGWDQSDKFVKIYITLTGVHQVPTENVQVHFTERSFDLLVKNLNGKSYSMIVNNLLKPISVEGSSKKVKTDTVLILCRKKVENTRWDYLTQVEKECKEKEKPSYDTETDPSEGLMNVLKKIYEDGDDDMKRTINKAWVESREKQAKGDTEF
Chain of Tropomyosin alpha-1 chain (Homo sapiens) (P09493 whole entry): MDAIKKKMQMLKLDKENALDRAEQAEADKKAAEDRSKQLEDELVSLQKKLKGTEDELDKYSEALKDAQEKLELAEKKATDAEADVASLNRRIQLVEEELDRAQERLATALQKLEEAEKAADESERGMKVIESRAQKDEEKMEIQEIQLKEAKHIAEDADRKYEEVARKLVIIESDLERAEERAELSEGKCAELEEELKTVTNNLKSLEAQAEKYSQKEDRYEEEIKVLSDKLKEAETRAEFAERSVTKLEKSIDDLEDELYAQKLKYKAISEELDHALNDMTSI
Chain of 6-phosphogluconate dehydrogenase, decarboxylating (Homo sapiens) (P52209 whole entry, looked up): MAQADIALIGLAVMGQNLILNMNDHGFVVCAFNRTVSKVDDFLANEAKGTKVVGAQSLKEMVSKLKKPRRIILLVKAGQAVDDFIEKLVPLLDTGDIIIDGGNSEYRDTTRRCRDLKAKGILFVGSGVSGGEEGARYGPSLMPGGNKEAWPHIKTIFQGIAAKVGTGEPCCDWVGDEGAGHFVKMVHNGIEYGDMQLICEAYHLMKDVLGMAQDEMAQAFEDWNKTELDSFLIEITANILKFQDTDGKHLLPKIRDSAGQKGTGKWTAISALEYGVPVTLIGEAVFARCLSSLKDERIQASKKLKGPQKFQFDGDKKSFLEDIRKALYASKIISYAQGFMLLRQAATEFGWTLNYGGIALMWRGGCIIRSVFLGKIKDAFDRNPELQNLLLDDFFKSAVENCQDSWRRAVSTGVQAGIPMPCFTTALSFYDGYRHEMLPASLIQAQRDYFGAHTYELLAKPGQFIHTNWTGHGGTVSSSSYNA
Chain of Cancer-related nucleoside-triphosphatase (Homo sapiens) (Q9BSD7 whole entry): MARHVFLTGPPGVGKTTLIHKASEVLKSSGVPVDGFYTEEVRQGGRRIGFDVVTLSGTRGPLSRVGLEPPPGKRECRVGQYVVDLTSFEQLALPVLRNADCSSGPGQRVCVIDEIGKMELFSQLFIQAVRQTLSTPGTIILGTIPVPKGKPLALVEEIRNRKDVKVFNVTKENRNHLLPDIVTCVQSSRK
Chain of Glycogen phosphorylase, brain form (Homo sapiens) (P11216 whole entry): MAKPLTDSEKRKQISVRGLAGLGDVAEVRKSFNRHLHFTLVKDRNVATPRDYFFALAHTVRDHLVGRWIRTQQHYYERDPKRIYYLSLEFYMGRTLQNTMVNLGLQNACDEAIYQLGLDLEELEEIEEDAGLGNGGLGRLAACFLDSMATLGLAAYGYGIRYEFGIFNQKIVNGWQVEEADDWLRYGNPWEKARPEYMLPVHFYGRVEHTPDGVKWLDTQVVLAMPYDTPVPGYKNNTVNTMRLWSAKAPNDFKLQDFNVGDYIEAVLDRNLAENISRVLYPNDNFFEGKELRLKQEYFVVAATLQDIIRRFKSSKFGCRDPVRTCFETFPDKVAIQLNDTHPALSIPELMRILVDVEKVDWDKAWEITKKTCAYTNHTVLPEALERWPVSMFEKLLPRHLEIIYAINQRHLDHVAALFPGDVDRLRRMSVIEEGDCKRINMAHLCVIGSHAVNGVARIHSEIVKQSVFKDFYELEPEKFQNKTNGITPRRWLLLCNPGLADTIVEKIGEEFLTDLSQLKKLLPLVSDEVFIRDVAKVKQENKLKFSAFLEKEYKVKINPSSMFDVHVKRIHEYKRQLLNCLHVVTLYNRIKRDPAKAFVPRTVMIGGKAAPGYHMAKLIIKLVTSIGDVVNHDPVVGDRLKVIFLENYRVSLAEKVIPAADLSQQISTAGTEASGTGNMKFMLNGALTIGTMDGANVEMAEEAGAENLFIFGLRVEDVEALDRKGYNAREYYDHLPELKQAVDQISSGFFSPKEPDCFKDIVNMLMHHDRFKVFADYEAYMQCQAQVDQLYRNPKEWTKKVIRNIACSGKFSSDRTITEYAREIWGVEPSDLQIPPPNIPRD
Chain of Acidic leucine-rich nuclear phosphoprotein 32 family member B (Homo sapiens) (Q92688 whole entry): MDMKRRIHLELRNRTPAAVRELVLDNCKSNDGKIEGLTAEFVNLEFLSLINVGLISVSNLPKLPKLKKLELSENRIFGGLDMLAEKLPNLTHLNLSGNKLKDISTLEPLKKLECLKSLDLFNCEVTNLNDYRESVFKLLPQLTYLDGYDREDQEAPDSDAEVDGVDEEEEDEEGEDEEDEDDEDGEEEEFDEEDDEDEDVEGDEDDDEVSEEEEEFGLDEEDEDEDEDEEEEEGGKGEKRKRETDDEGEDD
Chain of V-type proton ATPase subunit B, brain isoform (Homo sapiens) (P21281 whole entry, canonical isoform): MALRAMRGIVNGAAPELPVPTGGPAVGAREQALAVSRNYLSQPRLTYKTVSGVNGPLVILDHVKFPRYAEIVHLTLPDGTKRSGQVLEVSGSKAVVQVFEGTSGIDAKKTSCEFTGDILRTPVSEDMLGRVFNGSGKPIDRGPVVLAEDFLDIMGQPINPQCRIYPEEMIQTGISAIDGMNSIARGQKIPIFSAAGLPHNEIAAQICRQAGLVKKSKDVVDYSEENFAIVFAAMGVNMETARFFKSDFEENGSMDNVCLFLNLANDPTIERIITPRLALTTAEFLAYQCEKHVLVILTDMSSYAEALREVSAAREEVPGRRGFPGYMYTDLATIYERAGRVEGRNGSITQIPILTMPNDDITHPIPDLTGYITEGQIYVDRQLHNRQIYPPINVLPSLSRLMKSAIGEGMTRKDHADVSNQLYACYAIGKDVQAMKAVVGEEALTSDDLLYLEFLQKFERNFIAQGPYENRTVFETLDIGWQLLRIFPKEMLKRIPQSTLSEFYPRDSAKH
Chain of Transmembrane emp24 domain-containing protein 10 (Homo sapiens) (P49755 whole entry, the tested form may be a part): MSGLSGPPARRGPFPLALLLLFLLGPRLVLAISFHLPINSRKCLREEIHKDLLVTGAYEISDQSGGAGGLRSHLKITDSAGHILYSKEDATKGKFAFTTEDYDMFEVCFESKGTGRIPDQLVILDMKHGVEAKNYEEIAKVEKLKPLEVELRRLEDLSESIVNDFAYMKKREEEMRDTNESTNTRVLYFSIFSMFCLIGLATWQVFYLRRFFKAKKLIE

SMILES: COc1cc(O)c2c(c1)/C=C/C[C@H](O)[C@H](O)C(=O)/C=C\C[C@H](C)OC2=O
Activity [1]: 19%

Activity [2]: Active
Activity [3]: Active
Activity [4]: Active
Activity [5]: Active
Activity [6]: Active
Activity [7]: Active
Activity [8]: Active
Activity [9]: Active
Activity [10]: Active
Activity [12]: Active
Activity [13]: Active
Activity [14]: Active
Activity [15]: Active
Activity [16]: Active
Activity [17]: Active
Activity [18]: Active
Activity [19]: Active
Activity [20]: Active
Activity [21]: Active
Activity [22]: Active
SMILES: C=CC(=O)Nc1ccccc1Nc1nc(Nc2ccc(N3CCN(CCOCCOCCOCCNC(=O)CCCC[C@@H]4SC[C@@H]5NC(=O)N[C@@H]54)CC3)cc2)ncc1Cl
Activity [11]: Active

SMILES: C=CC(=O)Nc1ccccc1Nc1nc(Nc2ccc(N3CCN(C)CC3)cc2)ncc1Cl
inhibition [23]: 59.3%
